Experimental data as given in ChEMBL document CHEMBL5532695, “4-Trifluoromethyl bithiazoles as broad-spectrum antimicrobial agents for virus-related bacterial infections or co-infections” (RSC Med Chem, 2024).
Active and inactive are the calls of the source. The calls are words filed in the database; no cut-off is given here.

Columns and labels:
rhinovirus A16 [1] = test: Antiviral activity against 7 times rupintrivir passaged resistance model of Human rhinovirus 16 infected in human HeLa cells assessed as inhibition of viral replication; type: functional, organism-based; details: Rhinovirus A
In short: (§1)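 HeLa cells infected with RVA16 and serially passaged under compound, supernatants harvested at extensive CPE (3–6 dpi), clarified and titrated on HeLa; each passage used prior virus at MOI 0.01, drug concentration doubled when possible; after 7 passages RNA sequenced. Antiviral read-out: HeLa at 33 °C, 48 h, VP3 immunostaining with HRP secondary; EC50 from variable-slope sigmoidal fit.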

rhinovirus A16 [2] = test: Antiviral activity against 7 times N-(4'-(Trifluoromethyl)-2-((3-(trifluoromethyl)phenyl)amino)-[4,5'-bithiazol]-2'-yl)benzamide passaged resistance model of Human rhinovirus 16 infected in human HeLa cells assessed as inhibition of viral replication; type: functional, organism-based; details: Rhinovirus A; in short: as §1
rhinovirus A16 [3] = test: microbe, parasite or virus in culture; details: Rhinovirus A, HeLa, 48 h
Klebsiella pneumoniae = test: Synergistic antibacterial activity against Klebsiella pneumoniae ATCC 13833 incubated for 18 to 24 hrs in presence of colistin by broth microdilution method; type: functional; details: time 18-24 hrs
[4] = tested on: Staphylococcus epidermidis; test: Bactericidal activity against linezolid-resistant Staphylococcus epidermidis SI-1266 assessed as reduction in microbial growth measured after 18 hrs by CLSI based broth microdilution method; type: functional
Streptococcus pyogenes [5] = test: Antibacterial activity against Streptococcus pyogenes ATCC 12344 assessed as reduction in microbial growth measured after 18 hrs by CLSI based broth microdilution method; type: functional
In short: (§2)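 MIC by CLSI broth microdilution in Mueller–Hinton medium, triplicate. Inoculum 5 × 10^4 CFU per well. Compounds taken up in DMSO (50 mg mL−1 stock) and diluted in medium. Read after 18 h at 35 ± 2 °C.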

Enterococcus faecium [6] = test: Bactericidal activity against Vancomycin resistant Enterococcus faecium SI-1831 assessed as reduction in microbial growth measured after 18 hrs by CLSI based broth microdilution method; type: functional
Bacillus subtilis [7] = test: Antibacterial activity against Bacillus subtilis ATCC 6633 assessed as reduction in microbial growth measured after 18 hrs by CLSI based broth microdilution method; type: functional; in short: as §2
Streptococcus pyogenes [8] = test: Bactericidal activity against Streptococcus pyogenes ATCC 12344 assessed as reduction in microbial growth measured after 18 hrs by CLSI based broth microdilution method; type: functional
In short: (§3)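 MBC by CLSI broth microdilution in Mueller–Hinton medium, triplicate. Inoculum 5 × 10^4 CFU per well. Read after 18 h at 35 ± 2 °C.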

Staphylococcus aureus [9] = test: Antibacterial activity against methicillin-resistant Staphylococcus aureus ATCC 43300 assessed as reduction in microbial growth measured after 18 hrs by CLSI based broth microdilution method; type: functional
In short: (§4)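 Gram-positive clinical isolates; compounds dissolved in DMSO (50 mg mL−1 stock) and diluted in medium; MIC by CLSI broth microdilution in Mueller–Hinton medium, inoculum 5 × 10^4 CFU per well, read after 18 h at 35 ± 2 °C; triplicate.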

Acinetobacter baumannii [10] = test: Synergistic antibacterial activity against colistin/carbapenem resistant MDR Acinetobacter baumannii N50 incubated for 18 to 24 hrs in presence of colistin by broth microdilution method; type: functional; details: time 18-24 hrs
In short: (§5)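 Minimum antibacterial concentration (MAC) by broth microdilution in Mueller–Hinton medium with a fixed subinhibitory colistin concentration of 2 μg mL−1 against colistin-resistant Gram-negative clinical isolates; inoculum 5 × 10^4 CFU per well, 35 ± 2 °C; triplicate.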

Staphylococcus warneri [11] = test: Bactericidal activity against oxacillin-resistant Staphylococcus warneri SI-5/2011 assessed as reduction in microbial growth measured after 18 hrs by CLSI based broth microdilution method; type: functional
Staphylococcus aureus [12] = test: Bactericidal activity against methicillin-resistant Staphylococcus aureus ATCC 43300 assessed as reduction in microbial growth measured after 18 hrs by CLSI based broth microdilution method; type: functional
Enterococcus faecium [13] = test: Antibacterial activity against Vancomycin resistant Enterococcus faecium SI-3856B assessed as reduction in microbial growth measured after 18 hrs by CLSI based broth microdilution method; type: functional; in short: as §4
enterovirus D68 = test: microbe, parasite or virus in culture; details: Enterovirus D, HeLa, 48 h
Enterococcus faecium [14] = test: Antibacterial activity against Vancomycin/teicoplanin resistant Enterococcus faecium SI-759 assessed as reduction in microbial growth measured after 18 hrs by CLSI based broth microdilution method; type: functional; in short: as §4
Zika virus = test: microbe, parasite or virus in culture; details: Vero C1008, 72 h
Pseudomonas aeruginosa [15] = test: Synergistic antibacterial activity against Pseudomonas aeruginosa ATCC 27853 incubated for 18 to 24 hrs in presence of colistin by broth microdilution method; type: functional; details: time 18-24 hrs
Enterococcus faecium [16] = test: Bactericidal activity against Vancomycin/teicoplanin resistant Enterococcus faecium SI-759 assessed as reduction in microbial growth measured after 18 hrs by CLSI based broth microdilution method; type: functional
[17] = Cytotoxicity against human HeLa cells assessed as reduction in cell viability by MTT assay; type: toxicity, cell-based
In short: (§6)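 MTT viability on HeLa or VeroE6 cells, run in parallel with the antiviral assays. CC50 from variable-slope sigmoidal dose–response regression.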

Escherichia coli [18] = test: Synergistic antibacterial activity against colistin resistant mcr-positive Escherichia coli SI-63 incubated for 18 to 24 hrs in presence of colistin by broth microdilution method; type: functional; details: time 18-24 hrs; in short: as §5
Enterococcus faecalis [19] = test: Antibacterial activity against Enterococcus faecalis ATCC 29212 assessed as reduction in microbial growth measured after 18 hrs by CLSI based broth microdilution method; type: functional; in short: as §2
[20] = tested on: Staphylococcus haemolyticus; test: Antibacterial activity against oxacillin-resistant Staphylococcus haemolyticus SI-6/2011 assessed as reduction in microbial growth measured after 18 hrs by CLSI based broth microdilution method; type: functional; in short: as §4
[21] = tested on: Staphylococcus haemolyticus; test: Bactericidal activity against oxacillin-resistant Staphylococcus haemolyticus SI-6/2011 assessed as reduction in microbial growth measured after 18 hrs by CLSI based broth microdilution method; type: functional
[22] = Cytotoxicity against african green monkey Vero E6 cells assessed as reduction in cell viability by MTT assay; type: toxicity, cell-based; details: chlorocebus sabaeus, Vero E6 cells (Vero C1008); in short: as §6
Staphylococcus aureus [23] = test: Antibacterial activity against Staphylococcus aureus ATCC 25923 assessed as reduction in microbial growth measured after 18 hrs by CLSI based broth microdilution method; type: functional; in short: as §2
Staphylococcus warneri [24] = test: Antibacterial activity against oxacillin-resistant Staphylococcus warneri SI-5/2011 assessed as reduction in microbial growth measured after 18 hrs by CLSI based broth microdilution method; type: functional; in short: as §4
Enterococcus faecium [25] = test: Antibacterial activity against Vancomycin resistant Enterococcus faecium SI-1831 assessed as reduction in microbial growth measured after 18 hrs by CLSI based broth microdilution method; type: functional; in short: as §4
Pseudomonas aeruginosa [26] = test: Synergistic antibacterial activity against colistin resistant MDR Pseudomonas aeruginosa SI-270 incubated for 18 to 24 hrs in presence of colistin by broth microdilution method; type: functional; details: time 18-24 hrs; in short: as §5
Enterococcus faecium [27] = test: Bactericidal activity against Vancomycin resistant Enterococcus faecium SI-3856B assessed as reduction in microbial growth measured after 18 hrs by CLSI based broth microdilution method; type: functional
Escherichia coli [28] = test: Synergistic antibacterial activity against Escherichia coli CCUGT incubated for 18 to 24 hrs in presence of colistin by broth microdilution method; type: functional; details: time 18-24 hrs
Staphylococcus aureus [29] = test: Bactericidal activity against Staphylococcus aureus ATCC 25923 assessed as reduction in microbial growth measured after 18 hrs by CLSI based broth microdilution method; type: functional; in short: as §3
Enterococcus faecalis [30] = test: Bactericidal activity against Enterococcus faecalis ATCC 29212 assessed as reduction in microbial growth measured after 18 hrs by CLSI based broth microdilution method; type: functional; in short: as §3
Bacillus subtilis [31] = test: Bactericidal activity against Bacillus subtilis ATCC 6633 assessed as reduction in microbial growth measured after 18 hrs by CLSI based broth microdilution method; type: functional; in short: as §3
Acinetobacter baumannii [32] = test: Synergistic antibacterial activity against Acinetobacter baumannii ATCC 17978 incubated for 18 to 24 hrs in presence of colistin by broth microdilution method; type: functional; details: time 18-24 hrs
[33] = biological target: Phosphatidylinositol 4-kinase beta (Homo sapiens, UniProt Q9UBF8); test: Inhibition of recombinant full length his tagged PI4KB (unknown origin) incubated for 10 mins in presence of ATP by ADP-glo kinase assay
Sequence of Phosphatidylinositol 4-kinase beta (Q9UBF8 whole entry): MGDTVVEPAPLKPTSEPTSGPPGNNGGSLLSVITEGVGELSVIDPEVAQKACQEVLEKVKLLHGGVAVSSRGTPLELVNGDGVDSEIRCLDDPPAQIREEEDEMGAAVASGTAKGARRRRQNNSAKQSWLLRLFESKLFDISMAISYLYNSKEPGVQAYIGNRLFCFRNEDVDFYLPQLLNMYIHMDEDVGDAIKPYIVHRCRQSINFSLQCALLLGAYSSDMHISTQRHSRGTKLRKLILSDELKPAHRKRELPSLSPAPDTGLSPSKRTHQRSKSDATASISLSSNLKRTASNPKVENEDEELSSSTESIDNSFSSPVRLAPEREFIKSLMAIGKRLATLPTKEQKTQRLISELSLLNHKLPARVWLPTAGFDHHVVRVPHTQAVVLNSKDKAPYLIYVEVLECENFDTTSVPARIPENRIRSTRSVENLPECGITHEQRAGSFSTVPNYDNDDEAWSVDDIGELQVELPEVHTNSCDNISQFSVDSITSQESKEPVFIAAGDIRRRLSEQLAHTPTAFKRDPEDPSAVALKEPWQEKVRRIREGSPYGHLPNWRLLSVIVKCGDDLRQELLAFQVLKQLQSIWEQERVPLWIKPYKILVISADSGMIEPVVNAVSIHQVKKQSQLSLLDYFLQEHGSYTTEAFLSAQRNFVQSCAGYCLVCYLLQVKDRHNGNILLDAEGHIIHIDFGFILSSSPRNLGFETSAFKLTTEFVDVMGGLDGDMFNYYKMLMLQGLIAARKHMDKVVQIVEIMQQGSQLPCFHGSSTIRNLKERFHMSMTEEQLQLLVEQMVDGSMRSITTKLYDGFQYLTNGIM

[34] = tested on: Staphylococcus epidermidis; test: Antibacterial activity against linezolid-resistant Staphylococcus epidermidis SI-1266 assessed as reduction in microbial growth measured after 18 hrs by CLSI based broth microdilution method; type: functional; in short: as §4
rhinovirus A16 [35] = test: Antiviral activity against hRVA16 infected in human HeLa cells assessed as effect on release of infectious virus at 5 uM measured after 24 hrs post infection by time of addition assay; type: functional, organism-based
In short: (§7)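 Time of addition: HeLa cells infected with RVA16 at MOI 0.1. Compound at 5 μM added 1 h before, during, or 1, 2, 4 or 6 h after infection. At 24 h, cells lysed and intracellular viral RNA measured by RV-specific qPCR; supernatant titrated on HeLa cells.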

rhinovirus A16 [36] = test: Antiviral activity against hRVA16 infected in human HeLa cells assessed as effect on RNA intracellular level at 5 uM pretreated for 1 hrs before infection and measured after 1 to 6 hrs post infection by time of addition assay; type: functional, organism-based; details: time 2-7 hrs; in short: as §7

SMILES | EC50 (rhinovirus A16 [1]) [µM] | EC50 (rhinovirus A16 [2]) [µM] | MAC (Klebsiella pneumoniae) [µg/mL] | MIC (Streptococcus pyogenes [5]) [µg/mL] | MIC (Bacillus subtilis [7]) [µg/mL] | MAC (Acinetobacter baumannii [10]) [µg/mL] | IC50 (enterovirus D68) [µM] | IC50 (Zika virus) [µM] | MAC (Pseudomonas aeruginosa [15]) [µg/mL] | CC50 [17] [µM] | MAC (Escherichia coli [18]) [µg/mL] | MIC (Enterococcus faecalis [19]) [µg/mL] | IC50 (rhinovirus A16 [3]) [µM] | CC50 [22] [µM] | MIC (Staphylococcus aureus [23]) [µg/mL] | MAC (Pseudomonas aeruginosa [26]) [µg/mL] | MAC (Escherichia coli [28]) [µg/mL] | MAC (Acinetobacter baumannii [32]) [µg/mL] | IC50 [33] | other results
CC(C)S(=O)(=O)n1c(N)nc2ccc(/C(=N/O)c3ccccc3)cc21 [ENVIROXIME] | 0.027 | 0.027 |  |  |  |  |  |  |  |  |  |  |  |  |  |  |  |  |  | EC50 (rhinovirus A16 [3]): 0.049 µM
CC(C)(C)C(=O)Nc1nc(C(F)(F)F)c(-c2csc(Nc3cccc(C(F)(F)F)n3)n2)s1 |  |  | 2 | 8 | 8 | 0.06 | 6.74 | 6.9 | >64 | 31.8 | 1 | 8 | 9.02 | 46 | 32 | 64 | 2 | 4 | Not Active | MBC [4]: > 64 µg/mL; MBC (Enterococcus faecium [6]): > 64 µg/mL; MBC (Streptococcus pyogenes [8]): 8 µg/mL; MIC (Staphylococcus aureus [9]): 16 µg/mL; MBC (Staphylococcus warneri [11]): > 64 µg/mL; MBC (Staphylococcus aureus [12]): > 64 µg/mL; MIC (Enterococcus faecium [13]): > 64 µg/mL; MIC (Enterococcus faecium [14]): 64 µg/mL; MBC (Enterococcus faecium [16]): > 64 µg/mL; MIC [20]: > 64 µg/mL; MBC [21]: > 64 µg/mL; MIC (Staphylococcus warneri [24]): > 64 µg/mL; MIC (Enterococcus faecium [25]): > 64 µg/mL; MBC (Enterococcus faecium [27]): > 64 µg/mL; MBC (Staphylococcus aureus [29]): > 32 µg/mL; MBC (Enterococcus faecalis [30]): 16 µg/mL; MBC (Bacillus subtilis [31]): 16 µg/mL; MIC [34]: > 64 µg/mL
O=C(Nc1nc(C(F)(F)F)c(-c2csc(Nc3cccc(C(F)(F)F)c3)n2)s1)c1ccccc1 | 1.04 | 4.32 | 64 | > 32 | > 32 | 0.06 | 1.11 | 4.62 | >64 | > 50 | 1 | > 32 | 0.49 | 35.9 | > 32 | 16 | 2 | 8 | Not Active | Activity (rhinovirus A16 [35]): Active; Activity (rhinovirus A16 [36]): Active
